# High-throughput results (PubChem BioAssay)
# MPTP inh – mitochondrial permeability transition pore inhibitors, primary screen, biochemical, isolated mouse mitochondria, absorbance | inhibition, % at 10 µM | Ca2+ swelling absorbance, 30 min | 360,000 tested, 1.4% active;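 active means inhibition of 50% or more, scaled per plate between neutral and stimulator controls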;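 further: 0% = DMSO wells given calcium and 100% = 1 mM EGTA wells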
# Redox H2O2 prof – compounds producing H2O2 with reducing agent – biochemical, NIH compound library profiling, artefact control for MLSCN library redox annotation, primary screen; DTT-dependent redox cycling H2O2, phenol red/HRP absorbance; 100% = 100 µM peroxide control, 0% = buffer; activation, % at 10 µM; 200,000 tested, 0.03% active; AID 878, 2007;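 active means activation of at least 50% relative to the plate's high and low controls in the primary single-dose screen; inactive means activation below 50%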;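 further: compound incubated with DTT at 0.8 mM final as the reducing agent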
# T cruzi repl – inhibitors of intracellular T. cruzi growth, primary screen, luminescence, NIH3T3 host cells. T. cruzi beta-gal in NIH3T3, 90 h. 300,000 tested, 1.4% active. AID 1885, 2009. inhibition, % (test concentration not listed);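 active means mean inhibition across valid replicates above about 55%, limit read from the data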;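 further: signal also drops with host cell toxicity which is not excluded here; 0% = plate median of DMSO wells and 100% = zero luminescence signal; higher percent means less beta-gal luminescence so fewer parasites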
#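 assay system = mouse NIH/3T3 fibroblasts infected with β-gal-expressing T. cruzi Tulahuen C4 | input = 5,000 NIH/3T3 host cells per well | buffer or medium = DMEM plus 2% FBS | timing = 3 h host attachment, then at least 90 h co-culture | measured by = GalScreen luminescence, 60 min | evaluation = luminescence reflecting intracellular parasite burden, expressed as percent inhibition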
# Hep lipid drop – inhibitors of hepatocyte lipid droplet formation, primary screen, imaging, high-throughput imaging, BODIPY stain | AML12 mouse hepatocytes, oleate lipid droplets | inhibition, % at 6.5 µM | 240,000 tested, 0.4% active | AID 1656, 2009;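 active means lipid droplet intensity inhibited by at least 50%, with more than 500 cells counted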
#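 Assay system: AML12 hepatocytes (mouse); Probe or stimulus: oleic acid at 100 µM to induce lipid droplet formation; Dosing: compound at 6.5 µM only; Schedule: compound with oleate, overnight; Detection: fluorescence imaging, 20x objective, two fields per well; Measure: % inhibition of lipid droplet signal.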
# Lmaj promast – Leishmania major promastigote growth inhibition, primary screen; Leishmania major promastigotes, resazurin fluorescence viability; inhibition, % at 10 µM; 200,000 tested, 9% active; AID 1063, 2008; in the data active means inhibition above about 50%;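 further: promastigotes grown with compound for 44 hours at 28 °C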
# Rh123 counter – fluorescence retest of MPTP screen hits in isolated mitochondria, single concentration | shares compounds with MPTP inh | membrane potential, Rhodamine 123 fluorescence | inhibition, % at 10 µM | 5,000 tested, 78% active; in the data active means inhibition above about 22%;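 further: 0% = DMSO vehicle and 100% = positive control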
# MPTP abs DR – mitochondrial permeability transition pore inhibitors, dose response, biochemical, absorbance, uHTS hits; IC50, µM; 780 tested, 58% active; isolated mitochondria swelling; shares compounds with MPTP inh; in the data active means IC50 below about 20 µM
# MPTP counter DR – fluorescent counter-screen in isolated mitochondria, dose response, counter-screen for MPTP inhibitor project, biochemical, fluorescence, uHTS hits; shares compounds with MPTP inh; isolated mitochondria counterscreen, fluorescence read-out; IC50, µM; 780 tested, 49% active; AID 651564, 2012; in the data active means IC50 below about 80 µM
# Numbers without * were called inactive; u = inconclusive; x = no result given; + = active, no number. The sample as a whole holds a higher share of hits than the screen did.
SMILES,MPTP inh,Redox H2O2 prof,T cruzi repl,Hep lipid drop,Lmaj promast,Rh123 counter,others
CC(=O)Nc1ccc(NC(=O)CSc2ccc3nnc(-c4cccnc4)n3n2)cc1,-1,x,-20,-6,x,x,
COCC1CCN(Cc2cn(Cc3ccccc3)nc2-c2cc3ccccc3o2)CC1,-3,-1,14,4,37,x,
O=C(c1ccc(NC(=S)NCc2ccco2)cc1)N1CCCCC1,-2,0,8,3,6,x,
CC1=NN(c2ccccc2)C(=O)/C1=C/c1c(O)n(-c2ccc(F)cc2)[nH]c1=O,61*,0,-21,11,-6,13,
CCCNc1nc2c(c(=O)n(C)c(=O)n2C)n1Cc1cccc(C)c1,1,0,-46,x,5,x,
Cc1ccc2nc(NC(=O)C3CCN(S(=O)(=O)c4cc([N+](=O)[O-])ccc4Cl)CC3)sc2c1,97*,0,67*,6,99*,69*,
Cc1ccc(-n2ncc(C(=O)Nc3cc(Cl)ccc3Cl)c2C2CCNCC2)cc1,-1,-1,26,6,-7,x,
CCN1C/C(=C/c2cccs2)c2nc3ccccc3c(C(=O)O)c2C1,-1,x,-7,17,x,x,
COc1ccc(NC(=O)Nc2nnc(-c3cccs3)s2)cc1,69*,x,0,1,x,69*,
O=C(NCc1nc(-c2ccc(C(F)(F)F)cc2)no1)Nc1cc(Cl)cc(Cl)c1,84*,x,60*,-5,x,70*,
COc1ccc(N2CCc3c(C)nc4c(OC)cc(OC)cc4c32)c(OC)c1,64*,-4,58*,x,101*,72*,
CC(=O)Nc1csc2ccccc12,1,0,-6,-7,-6,x,
Cc1c(N=C(N)/N=C(\N)Nc2ccc(Br)cc2)c(=O)n(-c2ccccc2)n1C,0,0,2,16,2,x,
O=C(Nc1ccccc1)Nc1nnc(CSCc2ccccc2Cl)s1,90*,0,25,-13,-5,92*,
O=C(Nc1cccnc1)Nc1cccc([N+](=O)[O-])c1,62*,x,-1,-5,x,89*,
CCOC(=O)c1nnc(-c2cccs2)nc1Oc1ccc(Cl)cc1,+,0,-10,13,-2,-5,MPTP abs DR=>100;MPTP counter DR=>80
COc1ccc(CNC(=O)c2c(O)c3cccc4c3n(c2=O)CCC4)cc1,81*,1,-2,x,-2,-14,
CCOC(=O)c1c(-c2ccccc2)oc2ccc(OCC(O)CN(C)C)cc12 (stereo not drawn),99*,x,33,-26,x,-13,MPTP abs DR=6.5*;MPTP counter DR=>80
CCOC(=O)N1CCN(S(=O)(=O)c2ccc(C(=O)N(CCCN(C)C)c3nc4c(C)c(C)ccc4s3)cc2)CC1,75*,x,49,x,x,-13,MPTP abs DR=5.5*;MPTP counter DR=>80
OC(COc1ccc(Cl)cc1)CN1CCC(Cc2ccccc2)CC1 (stereo not drawn),1,x,30,2,x,x,
Cc1sc2ncnc(N3CCN(S(=O)(=O)c4ccc(C(C)(C)C)cc4)CC3)c2c1C,100*,x,x,x,x,100*,
CCOc1ccc(-n2c(=O)c3ccccc3c3ccccc3c2=O)cc1,0,x,-13,-1,x,x,
Cc1cc(CN(C)C(=O)c2cc(COc3ccc4ncccc4c3)on2)on1,96*,1,4,-31,1,73*,
Cc1cccc(-c2noc(CNC(=O)Nc3ccc(F)cc3)n2)c1,59*,-1,7,-1,10,71*,
CN(CCC1CCOCC1)C(=O)c1cc(COc2c(F)cccc2F)on1,-2,x,5,2,x,x,
SMILES,MPTP inh,Redox H2O2 prof,T cruzi repl,Hep lipid drop,Lmaj promast,Rh123 counter,others
O=S(=O)(c1ccc(NC(=S)Nc2ccccc2)cc1)N1CCOCC1,6,0,-31,0,1,x,
CC(C)CC1C(C#N)=C(N)SC(N)=C1C#N,62*,0,-12,x,-5,78*,
O=C(CNC(=O)c1sc2ccccc2c1Cl)Nc1ccccc1F,-2,x,6,x,x,x,
Cc1cc(NC(=O)c2cc3cccc([N+](=O)[O-])c3[nH]2)ccc1F,83*,x,34,23,x,69*,
O=C(COc1ccccc1/C=C1\SC(=S)NC1=O)Nc1ccc(F)cc1,61*,x,x,x,x,78*,
Cc1cccc2sc(N(CCCN(C)C)C(=O)c3ccc(S(=O)(=O)N4CCc5ccccc5C4)cc3)nc12,2,x,29,0,x,x,
CC(C)CCNC(=S)Nc1ccc([N+](=O)[O-])cc1,98*,0,9,-32,68*,85*,
O=C(NC(Nc1nc2ccc([N+](=O)[O-])cc2s1)(C(F)(F)F)C(F)(F)F)c1ccccc1Cl,92*,1,55*,-82,100*,92*,
Cc1ccccc1-c1nc(CN2CCCC(C(=O)NCc3cccnc3)C2)c(C)o1 (stereo not drawn),2,-9,52,x,5,x,
CO/N=C/c1ccc(Sc2ccccc2)c([N+](=O)[O-])c1,9,0,17,10,3,x,
CCC(Oc1ccccc1)C(=O)Nc1ncc([N+](=O)[O-])s1 (stereo not drawn),89*,0,43,8,-5,98*,
O=C(NCC1CCCO1)C1CCCN(S(=O)(=O)c2cc(Cl)ccc2Cl)C1 (stereo not drawn),-1,x,-4,-12,x,x,
CCn1c(=O)cc(SCC(=O)N2CCN(c3ccccn3)CC2)c2ccccc21,-1,-2,21,-4,5,x,
CN(/N=C/c1c[nH]c2ccccc12)c1cnn(-c2ccc(F)c(Cl)c2)c(=O)c1Cl,1,1,-4,8,6,x,
COc1ccc(CNc2nc3ccccc3n2C(C)C)cc1,-1,x,3,7,x,x,
Fc1ccc(-c2nn(-c3ccccc3)cc2CNCc2ccccc2)cc1,91*,0,u,0,80*,-10,MPTP abs DR=4.7*;MPTP counter DR=43*
CCOC(=O)C1(C)NC(c2ccco2)C2C(=O)N(CC)C(=O)C21 (stereo not drawn),0,0,-2,12,-4,x,
COC(=O)c1sc2nc(C)nc(SCC(=O)C(C)(C)C)c2c1C,39,-1,21,-16,13,x,
O=c1c2c(-c3ccccc3)csc2nc2c3ccccc3c(NCCN3CCOCC3)nn12,58*,0,38,-14,100*,-17,
CC(C)(C)OC(=O)C[C@H]1C/C=C\C[C@H](CC(=O)N(CCO)Cc2ccccc2)C(=O)N[C@@H](Cc2ccccc2)COC1=O,0,x,x,x,x,x,
